Test results reported in ChEMBL document CHEMBL3758168, “Hybrid triazoles: Design and synthesis as potential dual inhibitor of growth and efflux inhibition in tuberculosis” (Eur J Med Chem, 2016).
Converted amounts (≈) assume the structure as drawn.

Experiments:
[1] = tested on: Mycolicibacterium smegmatis; assay: Anti-tubercular activity against Mycobacterium smegmatis MC2 155 ATCC 700084 after 3 days by microdilution method; format: functional; details: MC2 155 ATCC 700084, 72 h
Method in brief: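 M. smegmatis mc2155 grown in MB7H9 + 10% OADC at 37 °C with shaking to OD600 0.8. Inoculum set to 0.5 McFarland, diluted 1:100, and mixed 1:1 with two-fold serial dilutions in MB7H9. Plates incubated 3 days at 37 °C with growth and sterility controls. MIC taken as the lowest concentration with no visible growth.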

[2] = Cytotoxicity against human MDM assessed as cell viability after 3 days by Alamar blue dye-based fluorocytometric analysis relative to control; details: 72 h
[3] = tested on: Mycobacterium tuberculosis; assay: Antibacterial activity against Mycobacterium tuberculosis H37Rv ATCC 27294T assessed as isoniazid MIC at 0.25 ug/ml after 7 days by microdilution checkerboard assay; format: functional; details: 168 h
Method in brief: (§1)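 Two-dimensional checkerboard in H37Rv at 10^5 CFU/ml in MB7H9/OADC. Partner drug (amikacin, EtBr, isoniazid, ofloxacin or rifampin) two-fold serially diluted across columns 3-11. Test compound two-fold serially diluted down rows 2-6. Plates incubated 7 days at 37 °C, then MTT added overnight. […] Run in triplicate.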

[4] = tested on: Mycobacterium tuberculosis; assay: Antibacterial activity against Mycobacterium tuberculosis H37Rv ATCC 27294T assessed as isoniazid MIC at 0.12 ug/ml after 7 days by microdilution checkerboard assay; format: functional; details: 168 h; method in brief: as §1
[5] = tested on: Mycobacterium tuberculosis; assay: Antibacterial activity against Mycobacterium tuberculosis H37Rv ATCC 27294T assessed as ethidium bromide MIC at 0.12 ug/ml after 7 days by microdilution checkerboard assay; format: functional; details: 168 h; method in brief: as §1
[6] = tested on: Mycobacterium tuberculosis; assay: Antibacterial activity against Mycobacterium tuberculosis H37Rv ATCC 27294T assessed as ethidium bromide MIC at 0.25 ug/ml after 7 days by microdilution checkerboard assay; format: functional; details: 168 h; method in brief: as §1
[7] = tested on: Mycobacterium tuberculosis; assay: Antibacterial activity against Mycobacterium tuberculosis H37Rv ATCC 27294T assessed as ethidium bromide MIC at 0.5 ug/ml after 7 days by microdilution checkerboard assay; format: functional; details: 168 h; method in brief: as §1
[8] = tested on: Mycobacterium tuberculosis; assay: Antibacterial activity against Mycobacterium tuberculosis H37Rv ATCC 27294T assessed as ethidium bromide MIC at 1 ug/ml after 7 days by microdilution checkerboard assay; format: functional; details: 168 h; method in brief: as §1
[9] = tested on: Mycobacterium tuberculosis; assay: Antibacterial activity against Mycobacterium tuberculosis H37Rv ATCC 27294T assessed as ethidium bromide MIC at 2 ug/ml after 7 days by microdilution checkerboard assay; format: functional; details: 168 h; method in brief: as §1
[10] = tested on: Mycobacterium tuberculosis; assay: Antibacterial activity against Mycobacterium tuberculosis H37Rv ATCC 27294T assessed as ethidium bromide MIC at 4 ug/ml after 7 days by microdilution checkerboard assay; format: functional; details: 168 h; method in brief: as §1
[11] = tested on: Mycobacterium tuberculosis; assay: Antibacterial activity against Mycobacterium tuberculosis H37Rv ATCC 27294T assessed as ethidium bromide MIC at 8 ug/ml after 7 days by microdilution checkerboard assay; format: functional; details: 168 h; method in brief: as §1
[12] = tested on: Mycobacterium tuberculosis; assay: Antibacterial activity against Mycobacterium tuberculosis H37Rv ATCC 27294T assessed as ofloxacin MIC at 0.12 ug/ml after 7 days by microdilution checkerboard assay; format: functional; details: 168 h; method in brief: as §1
[13] = tested on: Mycobacterium tuberculosis; assay: Antibacterial activity against Mycobacterium tuberculosis H37Rv ATCC 27294T assessed as ofloxacin MIC at 0.25 ug/ml after 7 days by microdilution checkerboard assay; format: functional; details: 168 h; method in brief: as §1
[14] = tested on: Mycobacterium tuberculosis; assay: Antibacterial activity against Mycobacterium tuberculosis H37Rv ATCC 27294T assessed as ofloxacin MIC at 0.5 ug/ml after 7 days by microdilution checkerboard assay; format: functional; details: 168 h; method in brief: as §1
[15] = tested on: Mycobacterium tuberculosis; assay: Antibacterial activity against Mycobacterium tuberculosis H37Rv ATCC 27294T assessed as ofloxacin MIC at 1 ug/ml after 7 days by microdilution checkerboard assay; format: functional; details: 168 h; method in brief: as §1
[16] = tested on: Mycobacterium tuberculosis; assay: Antibacterial activity against Mycobacterium tuberculosis H37Rv ATCC 27294T assessed as ofloxacin MIC at 2 ug/ml after 7 days by microdilution checkerboard assay; format: functional; details: 168 h; method in brief: as §1
[17] = tested on: Mycobacterium tuberculosis; assay: Antibacterial activity against Mycobacterium tuberculosis H37Rv ATCC 27294T assessed as ofloxacin MIC at 4 ug/ml after 7 days by microdilution checkerboard assay; format: functional; details: 168 h; method in brief: as §1
[18] = tested on: Mycobacterium tuberculosis; assay: Antibacterial activity against Mycobacterium tuberculosis H37Rv ATCC 27294T assessed as ofloxacin MIC at 8 ug/ml after 7 days by microdilution checkerboard assay; format: functional; details: 168 h; method in brief: as §1
[19] = tested on: Mycobacterium tuberculosis; assay: Antibacterial activity against Mycobacterium tuberculosis H37Rv ATCC 27294T assessed as amikacin MIC at 0.12 ug/ml after 7 days by microdilution checkerboard assay; format: functional; details: 168 h; method in brief: as §1
[20] = tested on: Mycobacterium tuberculosis; assay: Antibacterial activity against Mycobacterium tuberculosis H37Rv ATCC 27294T assessed as amikacin MIC at 0.25 ug/ml after 7 days by microdilution checkerboard assay; format: functional; details: 168 h; method in brief: as §1
[21] = tested on: Mycobacterium tuberculosis; assay: Antibacterial activity against Mycobacterium tuberculosis H37Rv ATCC 27294T assessed as amikacin MIC at 0.5 ug/ml after 7 days by microdilution checkerboard assay; format: functional; details: 168 h; method in brief: as §1
[22] = tested on: Mycobacterium tuberculosis; assay: Antibacterial activity against Mycobacterium tuberculosis H37Rv ATCC 27294T assessed as amikacin MIC at 1 ug/ml after 7 days by microdilution checkerboard assay; format: functional; details: 168 h; method in brief: as §1
[23] = tested on: Mycobacterium tuberculosis; assay: Antibacterial activity against Mycobacterium tuberculosis H37Rv ATCC 27294T assessed as amikacin MIC at 2 ug/ml after 7 days by microdilution checkerboard assay; format: functional; details: 168 h; method in brief: as §1
[24] = tested on: Mycobacterium tuberculosis; assay: Antibacterial activity against Mycobacterium tuberculosis H37Rv ATCC 27294T assessed as amikacin MIC at 4 ug/ml after 7 days by microdilution checkerboard assay; format: functional; details: 168 h; method in brief: as §1
[25] = tested on: Mycobacterium tuberculosis; assay: Anti-tubercular activity against Mycobacterium tuberculosis H37Rv ATCC 27294T after 7 days by mircodilution method; format: functional; details: 168 h
Method in brief: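 H37Rv grown static in MB7H9 + 10% OADC at 37 °C to OD600 0.8, then diluted to about 10^5 cells/ml. Mixed 1:1 with two-fold serial dilutions in MB7H9/OADC and incubated 7 days at 37 °C. MTT added to final 2.5% and plates incubated overnight. MIC is the lowest concentration with no colour change. Run in triplicate.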

[26] = tested on: Mycobacterium tuberculosis; assay: Antibacterial activity against Mycobacterium tuberculosis H37Rv ATCC 27294T assessed as isoniazid MIC at 8 ug/ml after 7 days by microdilution checkerboard assay; format: functional; details: 168 h; method in brief: as §1
[27] = tested on: Mycobacterium tuberculosis; assay: Antibacterial activity against Mycobacterium tuberculosis H37Rv ATCC 27294T assessed as isoniazid MIC at 4 ug/ml after 7 days by microdilution checkerboard; format: functional; details: 168 h; method in brief: as §1
[28] = tested on: Mycobacterium tuberculosis; assay: Antibacterial activity against Mycobacterium tuberculosis H37Rv ATCC 27294T assessed as isoniazid MIC at 2 ug/ml after 7 days by microdilution checkerboard assay; format: functional; details: 168 h; method in brief: as §1
[29] = tested on: Mycobacterium tuberculosis; assay: Antibacterial activity against Mycobacterium tuberculosis H37Rv ATCC 27294T assessed as isoniazid MIC at 1 ug/ml after 7 days by microdilution checkerboard assay; format: functional; details: 168 h; method in brief: as §1
[30] = tested on: Mycobacterium tuberculosis; assay: Antibacterial activity against Mycobacterium tuberculosis H37Rv ATCC 27294T assessed as isoniazid MIC at 0.5 ug/ml after 7 days by microdilution checkerboard assay; format: functional; details: 168 h; method in brief: as §1
[31] = tested on: Mycobacterium tuberculosis; assay: Antibacterial activity against Mycobacterium tuberculosis H37Rv ATCC 27294T assessed as amikacin MIC at 8 ug/ml after 7 days by microdilution checkerboard assay; format: functional; details: 168 h; method in brief: as §1
[32] = tested on: Mycobacterium tuberculosis; assay: Antibacterial activity against Mycobacterium tuberculosis H37Rv ATCC 27294T assessed as rifampin MIC at 0.12 ug/ml after 7 days by microdilution checkerboard assay; format: functional; details: 168 h; method in brief: as §1
[33] = tested on: Mycobacterium tuberculosis; assay: Antibacterial activity against Mycobacterium tuberculosis H37Rv ATCC 27294T assessed as rifampin MIC at 0.25 ug/ml after 7 days by microdilution checkerboard assay; format: functional; details: 168 h; method in brief: as §1
[34] = tested on: Mycobacterium tuberculosis; assay: Antibacterial activity against Mycobacterium tuberculosis H37Rv ATCC 27294T assessed as rifampin MIC at 0.5 ug/ml after 7 days by microdilution checkerboard assay; format: functional; details: 168 h
Method in brief: (§2)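 M. tuberculosis H37Rv grown in MB7H9 + 10% OADC at 37 °C to OD600 0.8; plates inoculated at 10^5 CFU/ml. Rifampicin two-fold serially diluted across columns, test compound two-fold diluted down rows (two-dimensional checkerboard). Sealed, 37 °C for seven days, then MTT added and incubated overnight. MIC read as no colour change. Triplicate.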

[35] = tested on: Mycobacterium tuberculosis; assay: Antibacterial activity against Mycobacterium tuberculosis H37Rv ATCC 27294T assessed as rifampin MIC at 1 ug/ml after 7 days by microdilution checkerboard assay; format: functional; details: 168 h; method in brief: as §2
[36] = tested on: Mycobacterium tuberculosis; assay: Antibacterial activity against Mycobacterium tuberculosis H37Rv ATCC 27294T assessed as rifampin MIC at 2 ug/ml after 7 days by microdilution checkerboard assay; format: functional; details: 168 h; method in brief: as §2
[37] = tested on: Mycobacterium tuberculosis; assay: Antibacterial activity against Mycobacterium tuberculosis H37Rv ATCC 27294T assessed as rifampin MIC at 4 ug/ml after 7 days by microdilution checkerboard assay; format: functional; details: 168 h; method in brief: as §2
[38] = tested on: Mycobacterium tuberculosis; assay: Antibacterial activity against Mycobacterium tuberculosis H37Rv ATCC 27294T assessed as rifampin MIC at 8 ug/ml after 7 days by microdilution checkerboard assay; format: functional; details: 168 h; method in brief: as §2

CSc1ccc2c(c1)N(CCC1CCCCN1C)c1ccccc1S2 (stereo not drawn) [THIORIDAZINE]
MIC [1]: 31 µg/mL (≈ 83.7 µM) | IC50 [2]: 5.5 µg/mL (≈ 14.8 µM) | MIC [3]: 0.1 µg/mL | MIC [4]: 0.1 µg/mL | MIC [5]: 12.5 µg/mL | MIC [6]: 12.5 µg/mL | MIC [7]: 6.25 µg/mL | MIC [8]: 6.25 µg/mL | MIC [9]: 3.12 µg/mL | MIC [10]: 1.56 µg/mL | MIC [11]: 0.195 µg/mL | MIC [12]: 2 µg/mL | MIC [13]: 2 µg/mL | MIC [14]: 1 µg/mL | MIC [15]: 1 µg/mL | MIC [16]: 1 µg/mL | MIC [17]: 1 µg/mL | MIC [18]: 0.0312 µg/mL | MIC [19]: 1 µg/mL | MIC [20]: 1 µg/mL | MIC [21]: 1 µg/mL | MIC [22]: 1 µg/mL | MIC [23]: 1 µg/mL | MIC [24]: 0.25 µg/mL | MIC [25]: 16 µg/mL (≈ 43.2 µM) | MIC [26]: 1.56 ng/mL | MIC [27]: 0.0125 µg/mL | MIC [28]: 0.1 µg/mL | MIC [29]: 0.1 µg/mL | MIC [30]: 0.1 µg/mL | MIC [31]: 0.0312 µg/mL | MIC [32]: 1 µg/mL | MIC [33]: 0.5 µg/mL | MIC [34]: 0.5 µg/mL | MIC [35]: 0.5 µg/mL | MIC [36]: 0.5 µg/mL | MIC [37]: 0.5 µg/mL | MIC [38]: 0.0156 µg/mL
